# Screens (PubChem)
# SR-BI HDL uptake = inhibitors of SR-BI mediated HDL lipid uptake, primary screen, ldlA[mSR-BI] cells, fluorescence, single point | Scavenger receptor class B member 1 (Mus musculus), Q61009 | ldlA[mSR-BI] CHO cells, DiI-HDL uptake fluorescence, 3 h | inhibition, % at 12.5 µM | 0.96% of 320,000 active;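 active = mean replicate inhibition of at least 70% and a set share of replicates each scoring 70 or more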;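 note: 0% = median of neutral control wells and 100% = median of positive control wells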
# dFosB act = activators of delta FosB homodimer, primary screen, biochemical, fluorescence polarization, TAMRA-CDK5 oligo, single point. purified delta FosB; percent of positive-control signal above neutral wells. 0.99% of 340,000 active. activation, % at 25 µM;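 active = mean activation above about 17%, with every replicate also reaching it, limit read from the data, passing the limit was not always enough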
# Target sequence (P13346 whole entry, looked up): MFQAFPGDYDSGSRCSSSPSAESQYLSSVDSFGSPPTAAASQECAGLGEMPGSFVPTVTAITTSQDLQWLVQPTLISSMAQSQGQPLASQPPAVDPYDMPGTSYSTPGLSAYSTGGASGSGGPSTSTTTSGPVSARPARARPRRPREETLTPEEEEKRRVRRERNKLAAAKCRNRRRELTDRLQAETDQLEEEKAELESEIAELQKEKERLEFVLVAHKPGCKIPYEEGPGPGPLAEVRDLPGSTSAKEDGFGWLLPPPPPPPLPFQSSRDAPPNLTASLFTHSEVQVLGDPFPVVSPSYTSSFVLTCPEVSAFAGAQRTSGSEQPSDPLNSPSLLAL
# PvdQ acylase = P. aeruginosa PvdQ acylase inhibitors, primary screen, biochemical, fluorescence, plate reader and imaging, single point. 0.063% of 340,000 active. inhibition, % at 10 µM. purified PvdQ acylase. AID 488965, 2010. PvdQ acylase [Pseudomonas aeruginosa LESB58]; in the data active = inhibition above about 30%, passing the limit was not always enough;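 note: 0% = vehicle neutral wells and 100% = reference inhibitor wells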
# rRNA inh HTS = reduced GFP signal of wild-type E. coli, primary screen, bacterial rRNA inhibitor project, GFP/RFP fluorescence, OD600, single point; E. coli WT GFP vs humanized-ribosome RFP mutants, 24 h; hits give low values; DMSO median 0, no signal -100; 1.6% of 350,000 active; AID 720706, 2013; GFP signal change (wild-type ribosome), % (concentration not given with the values);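 active = significant combined selectivity score with lowered wild-type GFP, culture density cut under 30%, mutant RFP and density less affected; inactive = any of these conditions unmet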
# SR-BI uptake up = activators of SR-BI mediated DiI-HDL uptake, primary screen, ldlA[mSR-BI] CHO cells, DiI fluorescence. 0.096% of 320,000 active. activation, % at 12.5 µM. AID 504775, 2011. 3 h; 100 = double the neutral-control signal;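 active = mean replicate activation of at least 60% and every replicate at or above 60%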;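 note: 0% = median plate neutral-control signal and 100% = twice that signal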
#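 Test system: SR-BI-overexpressing, LDLR-lacking CHO cells; Medium: Ham's F12 with 0.5% BSA, HEPES 25 mM, pH 7.4; Schedule: 3 h, 37 °C; Technique: bottom-read fluorescence, 550/595 nm.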
# Xi reactivation = activators of inactive X chromosome reactivation, primary screen, imaging, XiGFP fibroblasts, GFP high-content imaging, set 2 | XiGFP mouse fibroblasts, % GFP-positive cells imaging, 3 d; cells co-treated with 5-aza-dC sensitizer; scaled so ellipticine positive control = 100% | 0.055% of 360,000 active | AID 743238, 2013 | activation, % at 7.58 µM;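 active = mean normalized replicate activation at least 10% and every replicate at or above 10%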;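 note: 0% = median of on-plate neutral control wells and 100% = ellipticine 6 µM median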
#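 System: SV40-immortalized XiGFP fibroblast cells, line 68-5-11 / Incubation: 3-day compound exposure, then 15 min fixation at room temperature / Compound: single concentration per compound, delivered by pin transfer / Buffer or medium: DMEM plus 5-aza-dC sensitizer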
# Starred values were filed as active, the others as inactive; i = inactive; / = not tested or not shown. An excerpt weighted towards active compounds, which were near 2.6% of everything screened.
SMILES,SR-BI HDL uptake,dFosB act,PvdQ acylase,rRNA inh HTS,SR-BI uptake up,Xi reactivation
Cc1ccc(OCCNC(=O)c2ccccc2OCc2c(C)noc2C)cc1,16.7,-14.8,-3.9,-14.1,-16.7,0.0
COc1ccc(-c2nnn(CC(=O)N3CCN(c4ccccc4OC)CC3)n2)cc1OC,22.7,-14.0,4.0,-17.4*,-22.7,-0.1
COc1ccc(C)cc1N(CC(=O)NC1CCCC1)C(=O)CCC(=O)Nc1nc(C)cs1,11.9,-10.9,5.6,-15.4,-11.9,-0.1
CCN1CCN(C(=O)c2c(-c3c(F)cccc3Cl)noc2C)CC1,12.1,0.6,-8.6,/,-12.1,/
COc1ccc(OC)c(-c2csc(NC(=O)C3c4ccccc4Oc4ccccc43)n2)c1,59.2,-5.2,8.8,/,-59.2,0.0
c1ccc(SCc2nc3ccccc3s2)nc1,1.9,-7.5,6.4,-22.6*,-1.9,-0.1
C[C@@H]1CCCCO[C@@H](CN(C)Cc2ccc(C(F)(F)F)cc2)[C@@H](C)CN([C@H](C)CO)C(=O)c2cc(NS(=O)(=O)c3ccc(F)cc3)ccc2O1,/,/,/,6.2,/,0.3
COc1ccc(NC(=O)c2c(N)no[n+]2[O-])cc1,-26.6,20.5*,-0.5,12.2,26.5,0.9
CN(C)S(=O)(=O)N1CCN(c2cc(Cl)ccc2Cl)CC1,6.8,-1.5,22.0,/,-6.8,/
COc1ccc(NC(=O)COC(=O)CCCOc2ccc(Cl)cc2Cl)cc1Cl,-26.8,-11.7,-11.9,-21.7*,26.8,0.2
COc1cc2c(cc1NC(=O)CCCCCN1C(=O)CCC1=O)oc1ccccc12,85.2*,2.3,-16.8,/,-85.2,/
COc1ccc(-c2cc(C(F)(F)F)nc(SCc3cccc(C(=O)O)c3)n2)cc1,-9.4,-2.4,-8.9,-43.3*,9.4,/
CCOC(=O)C1CCN(C2=NC(=O)/C(=C/c3ccccc3OC)S2)CC1,1.7,-13.6,-3.3,-24.1*,-1.7,0.0
CN(c1ccccc1)S(=O)(=O)c1cccc(NC(=O)COc2cccc([N+](=O)[O-])c2)c1,29.7,3.0,-15.6,-5.9,-29.7,0.3
CN1CCN(NC(=O)/C=C/c2ccc(Br)cc2)CC1,12.9,-5.2,-5.3,4.7,-12.9,0.1
COc1ccc(CC(=O)Nc2cccc(-c3ccc4nncn4n3)c2)cc1OC,/,63.5*,-17.1,-9.9,/,-0.1
COc1cc(NC(=O)Cn2nc(C(F)(F)F)c(Br)c2C)cc([N+](=O)[O-])c1,5.6,-1.4,11.3,-15.2*,-5.6,0.1
COc1ccccc1NC(=O)N[C@@H]1C=C[C@@H](CC(=O)N[C@H](C)c2ccccc2)O[C@H]1CO,/,/,/,0.2,/,0.0
CCCOc1ccc(N2C(=O)CC(N3CCC(c4nncn4CC)CC3)C2=O)cc1 (configuration not stated),11.0,5.6,-7.7,/,-11.0,/
CCNC(=S)NNC(=O)c1ccncc1,-17.1,-10.3,-5.5,22.4,17.1,0.0
COc1ccccc1NC(=O)Nc1sccc1-c1nc2ccccc2s1,/,/,/,-18.9,/,-0.1
Oc1ccc2ccccc2c1/C=N/Nc1nnc(-c2ncc[nH]2)c2ccccc12,135.6*,11.3,-13.6,/,-135.5,/
O=C(NCc1ccc2c(c1)OCO2)C1CCN(S(=O)(=O)N2CCOCC2)CC1,1.3,-5.1,-7.6,/,-1.3,0.1
O=C1c2cccc3c([N+](=O)[O-])ccc(c23)C(=O)N1c1ccccn1,-14.4,-4.9,2.5,/,14.4,/
O=C(CSc1ccccc1C(=O)O)NCc1ccc(Cl)cc1,2.1,1.4,-17.1,18.4,-2.1,0.0
SMILES,SR-BI HDL uptake,dFosB act,PvdQ acylase,rRNA inh HTS,SR-BI uptake up,Xi reactivation
Cc1ccc(N=C2CCCN2Cc2ccccc2)c(C#N)c1,25.1,-4.1,-1.2,-11.6,-25.1,/
Cc1ccc(OCc2cc(C(=O)N3CCCC(C)C3)no2)cn1 (configuration not stated),/,/,/,-4.3,/,0.0
CCOC(=O)Nc1ccc2c(c1)nc1n2CCN(CCOC)C1,-8.9,-3.5,-0.7,10.5,8.9,0.3
C[C@H]1CN([C@@H](C)CO)C(=O)Cc2cc(NC(=O)CCCCCC(=O)Nc3ccccc3N)ccc2O[C@@H]1CN(C)S(=O)(=O)c1cn(C)cn1,/,/,/,2.8,/,-1.1
O=C(/C=C/NNC(=O)c1ccccc1)c1ccc(Br)cc1,118.1*,-6.6,-5.9,/,-118.1,/
CCCCCCC(=O)Nc1nc(C)c(-c2csc(Nc3cc(Cl)ccc3C)n2)s1,63.5,6.2,-4.4,-0.9,-63.5,0.0
COc1cc(/C=N/Nc2ncnc3sc4c(c23)CCC4)ccc1O,59.9,9.4,5.6,-20.0*,-59.9,0.0
COc1ccc(S(=O)(=O)N(CC(=O)NC2CC3CCC2C3)c2ccccc2OC)cc1 (configuration not stated),/,-4.2,-12.2,-15.9,/,0.2
C=CCn1cccc(C(=O)Nc2ccc(C)c(C)c2)c1=O,18.4,-7.2,-4.8,-29.9*,-18.4,0.1
CC(=O)c1cccc(NC(=O)C2=CC(c3cccs3)=NS(=O)(=O)N2C)c1,44.7,-0.9,-11.1,-19.5*,-44.7,-0.1
O=C(CC1S/C(=N/N=C/c2c[nH]c3ccccc23)NC1=O)Nc1ccccc1 (configuration not stated),41.3,3.6,-3.4,-0.1,-41.3,-0.1
Cc1c(Br)cccc1NC(=O)c1sccc1-n1cccc1,58.9,-8.6,-13.1,/,-58.9,/
Cc1ccc2nc3ccc(N4CCCC4)nn3c(=O)c2c1,-17.9,-10.2,6.5,/,/,/
Cc1ccc(C(=O)OCC(=O)N2c3ccccc3NC(=O)C2(C)C)cc1S(=O)(=O)N1CCCCC1,84.1*,-1.9,-10.0,-3.6,-84.1,0.0
O=[N+]([O-])c1cccc(Cn2cnc3c(=S)nc[nH]c32)c1,-3.3,-2.0,-8.0,6.2,3.3,-0.1
Cc1ccc(-c2nc(NC(=O)c3cc(C(C)(C)C)nn3C)sc2C)cc1Cl,72.7*,-7.8,-11.6,6.6,-72.7,0.1
CN1/C(=C\C=C2/SC(=S)NC2=O)C(C)(C)c2ccccc21,-7.1,69.6*,22.4,20.0,7.1,1.1
CCOc1ccc(/C=N/NC(=O)c2[nH]ncc2Br)c(O)c1,53.8,-0.8,-33.1,-34.3*,-53.8,0.0
